Reference: ChEMBL document CHEMBL3351818, “Synthesis and biological evaluation of novel 3,4-diaryl-1,2,5-selenadiazol analogues of combretastatin A-4” (Eur J Med Chem, 2014)
Values belong to the compound of their own block, whether it stands above or below them. Active and inactive are the calls of the source. No cut-off for these calls is given here.

Legend:
[1] = Antiproliferative activity against human SGC7901 cells after 72 hrs by MTT assay; type: functional, cell-based; conditions: SGC-7901, 72 h
In short: (§1)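 Cells were seeded at 1–3 × 10⁴/well, depending on growth rate, and grown 24 h. Triplicate wells were then exposed to agents for 72 h at 37 °C in 5% CO₂. IC50 is the concentration giving 50% absorbance reduction versus vehicle, averaged from ≥3 independent experiments. SGC-7901 and HT-1080 were cultured in RPMI-1640 with 10% FBS.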

[2] = Antiproliferative activity against human HT1080 cells after 72 hrs by MTT assay; type: functional, cell-based; conditions: HT-1080, 72 h; in short: as §1
KB = test: Antiproliferative activity against human KB cells after 72 hrs by MTT assay; type: functional, cell-based; in short: as §1
Tubulin (Homo sapiens) [3] = molecular target: T1, Tubulin (Homo sapiens) (UniProt P68371+Q9H4B7+P0DPH7+P68366+Q13509+Q71U36+P04350+Q3ZCM7+P07437+P68363+Q9BQE3+Q6PEY2+Q13885+Q9BVA1+Q9BUF5); test: Inhibition of tubulin (unknown origin) polymerization measured for 90 mins by fluorescence assay; type: protein-complex assay
Tubulin (Homo sapiens) [4] = molecular target: T1, Tubulin (Homo sapiens); test: Inhibition of tubulin (unknown origin) polymerization at 1 uM measured for 90 mins by fluorescence assay; type: protein-complex assay
Tubulin (Homo sapiens) [5] = molecular target: T1, Tubulin (Homo sapiens); test: Inhibition of tubulin (unknown origin) polymerization at 2 uM measured for 90 mins by fluorescence assay; type: protein-complex assay
Tubulin (Homo sapiens) [6] = molecular target: T1, Tubulin (Homo sapiens); test: Inhibition of tubulin (unknown origin) polymerization at 4 uM measured for 90 mins by fluorescence assay; type: protein-complex assay
Tubulin (Homo sapiens) [7] = molecular target: T1, Tubulin (Homo sapiens); test: Inhibition of tubulin (unknown origin) polymerization at 8 uM measured for 90 mins by fluorescence assay; type: protein-complex assay
HT-1080 [8] = test: Disruption of microtubule network in human HT1080 cells assessed as cell rounding at 2 times IC50 after 12 hrs by immunofluorescence staining method; type: cell-based
In short: (§2)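 HT-1080 cells seeded at 1 × 10⁴/well, grown 24 h, then given vehicle or agent for 12 h. Fixed in 4% formaldehyde/PBS 30 min at −20 °C, permeabilised with 0.1% Triton X-100 5 min, and blocked with 5% BSA. Anti-α-tubulin (1:100) applied overnight at 4 °C, then FITC anti-mouse secondary (1:1000) 3 h at 37 °C, with DAPI counterstain.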

[9] = Cell cycle arrest in human HT1080 cells assessed as accumulation at sub-G1 phase at 50 nM after 24 hrs using propidium iodide staining by FACScan flow cytometry; type: functional, cell-based; conditions: HT-1080
In short: (§3)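 HT-1080 cells (8 × 10⁴) exposed 24 h to test agent or 0.05% DMSO vehicle. Harvested by centrifugation, PBS-washed, fixed in ice-cold 70% ethanol, then RNase-treated 30 min at 37 °C. Propidium iodide 50 µg/mL applied 30 min at 4 °C in the dark before FACScan flow cytometry. Repeated at least three times.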

[10] = Cell cycle arrest in human HT1080 cells assessed as accumulation at G0/G1 phase at 50 nM after 24 hrs using propidium iodide staining by FACScan flow cytometry (Rvb =52.17 %); type: functional, cell-based; conditions: HT-1080; in short: as §3
[11] = Cell cycle arrest in human HT1080 cells assessed as accumulation at S phase at 50 nM after 24 hrs using propidium iodide staining by FACScan flow cytometry (reference value: 18.56 %); type: functional, cell-based; conditions: HT-1080; in short: as §3
[12] = Cell cycle arrest in human HT1080 cells assessed as accumulation at G2/M phase at 50 nM after 24 hrs using propidium iodide staining by FACScan flow cytometry (reference value: 29.27 %); type: functional, cell-based; conditions: HT-1080; in short: as §3
[13] = Cell cycle arrest in human HT1080 cells assessed as accumulation at G2/M phase after 24 hrs using propidium iodide staining by FACScan flow cytometry; type: functional, cell-based; conditions: HT-1080; in short: as §3
[14] = Cell cycle arrest in human HT1080 cells assessed as accumulation at sub-G1 phase at 75 nM after 24 hrs using propidium iodide staining by FACScan flow cytometry; type: functional, cell-based; conditions: HT-1080; in short: as §3
[15] = Cell cycle arrest in human HT1080 cells assessed as accumulation at G0/G1 phase at 75 nM after 24 hrs using propidium iodide staining by FACScan flow cytometry (Rvb =52.17 %); type: functional, cell-based; conditions: HT-1080; in short: as §3
[16] = Cell cycle arrest in human HT1080 cells assessed as accumulation at S phase at 75 nM after 24 hrs using propidium iodide staining by FACScan flow cytometry (reference value: 18.56 %); type: functional, cell-based; conditions: HT-1080; in short: as §3
[17] = Cell cycle arrest in human HT1080 cells assessed as accumulation at G2/M phase at 75 nM after 24 hrs using propidium iodide staining by FACScan flow cytometry (reference value: 29.27 %); type: functional, cell-based; conditions: HT-1080; in short: as §3
[18] = Cell cycle arrest in human HT1080 cells assessed as accumulation at sub-G1 phase at 100 nM after 24 hrs using propidium iodide staining by FACScan flow cytometry; type: functional, cell-based; conditions: HT-1080; in short: as §3
[19] = Cell cycle arrest in human HT1080 cells assessed as accumulation at G0/G1 phase at 100 nM after 24 hrs using propidium iodide staining by FACScan flow cytometry (Rvb =52.17 %); type: functional, cell-based; conditions: HT-1080; in short: as §3
[20] = Cell cycle arrest in human HT1080 cells assessed as accumulation at S phase at 100 nM after 24 hrs using propidium iodide staining by FACScan flow cytometry (reference value: 18.56 %); type: functional, cell-based; conditions: HT-1080; in short: as §3
[21] = Cell cycle arrest in human HT1080 cells assessed as accumulation at G2/M phase at 100 nM after 24 hrs using propidium iodide staining by FACScan flow cytometry (reference value: 29.27 %); type: functional, cell-based; conditions: HT-1080; in short: as §3
[22] = Cell cycle arrest in human HT1080 cells assessed as accumulation at sub-G1 phase at 150 nM after 24 hrs using propidium iodide staining by FACScan flow cytometry; type: functional, cell-based; conditions: HT-1080; in short: as §3
[23] = Cell cycle arrest in human HT1080 cells assessed as accumulation at G0/G1 phase at 150 nM after 24 hrs using propidium iodide staining by FACScan flow cytometry (Rvb =52.17 %); type: functional, cell-based; conditions: HT-1080; in short: as §3
[24] = Cell cycle arrest in human HT1080 cells assessed as accumulation at S phase at 150 nM after 24 hrs using propidium iodide staining by FACScan flow cytometry (reference value: 18.56 %); type: functional, cell-based; conditions: HT-1080; in short: as §3
[25] = Cell cycle arrest in human HT1080 cells assessed as accumulation at G2/M phase at 150 nM after 24 hrs using propidium iodide staining by FACScan flow cytometry (reference value: 29.27 %); type: functional, cell-based; conditions: HT-1080; in short: as §3
[26] = Cell cycle arrest in human HT1080 cells assessed as accumulation at sub-G1 phase at 25 nM after 24 hrs using propidium iodide staining by FACScan flow cytometry; type: functional, cell-based; conditions: HT-1080; in short: as §3
[27] = Cell cycle arrest in human HT1080 cells assessed as accumulation at G0/G1 phase at 25 nM after 24 hrs using propidium iodide staining by FACScan flow cytometry (Rvb =52.17 %); type: functional, cell-based; conditions: HT-1080; in short: as §3
[28] = Cell cycle arrest in human HT1080 cells assessed as accumulation at S phase at 25 nM after 24 hrs using propidium iodide staining by FACScan flow cytometry (reference value: 18.56 %); type: functional, cell-based; conditions: HT-1080; in short: as §3
[29] = Cell cycle arrest in human HT1080 cells assessed as accumulation at G2/M phase at 25 nM after 24 hrs using propidium iodide staining by FACScan flow cytometry (reference value: 29.27 %); type: functional, cell-based; conditions: HT-1080; in short: as §3
HT-1080 [30] = test: Disruption of microtubule network in human HT1080 cells assessed as cell detachment at 2 times IC50 after 12 hrs by immunofluorescence staining method; type: cell-based; in short: as §2
HT-1080 [31] = test: Disruption of microtubule network in human HT1080 cells assessed as loss of the radial distribution of structured microtubules at 2 times IC50 after 12 hrs by immunofluorescence staining method; type: cell-based; in short: as §2

IC50 (KB): 0.011 µM
Compound: COc1ccc(-c2n[se]nc2-c2cc(OC)c(OC)c(OC)c2)cc1N
IC50 [1]: 0.021 µM
IC50 [2]: 0.026 µM

IC50 (KB): 0.0039 µM
inhibition (Tubulin (Homo sapiens) [3]): Dose-dependent effect
inhibition (Tubulin (Homo sapiens) [4]): 20.4%
inhibition (Tubulin (Homo sapiens) [5]): 48.8%
inhibition (Tubulin (Homo sapiens) [6]): 65%
inhibition (Tubulin (Homo sapiens) [7]): 97.6%
Compound: COc1ccc(-c2n[se]nc2-c2cc(OC)c(OC)c(OC)c2)cc1O
IC50 [1]: 0.019 µM
IC50 [2]: 0.021 µM
Activity (HT-1080 [8]): Active
Activity [9]: 2.47%
Activity [10]: 49.1%
Activity [11]: 16%
Activity [12]: 32.4%
Activity [13]: Dose-dependent effect
Activity [14]: 4.39%
Activity [15]: 37.2%
Activity [16]: 13.3%
Activity [17]: 45.2%
Activity [18]: 18.1%
Activity [19]: 5.46%
Activity [20]: 4.07%
Activity [21]: 72.4%
Activity [22]: 10.9%
Activity [23]: 2.61%
Activity [24]: 5.82%
Activity [25]: 80.7%
Activity [26]: 15.7%
Activity [27]: 3.93%
Activity [28]: 3.1%
Activity [29]: 71.9%
Activity (HT-1080 [30]): Active
Activity (HT-1080 [31]): Active

Compound: c1ccc2cc(-c3n[se]nc3-c3ccc4c(c3)OCO4)ccc2c1
IC50 [1]: 17.3 µM
IC50 [2]: 23.3 µM
IC50 (KB): 10.4 µM

IC50 (KB): 10.1 µM
Compound: COc1ccc(-c2n[se]nc2-c2cc(OC)c(OC)c(OC)c2)cc1[N+](=O)[O-]
IC50 [1]: > 30 µM
IC50 [2]: 24.8 µM

Compound: COc1ccc(-c2n[se]nc2-c2cc(OC)c(OC)c(OC)c2)cc1
IC50 [1]: 0.063 µM
IC50 [2]: 0.084 µM
IC50 (KB): 0.031 µM

IC50 (KB): 0.099 µM
Compound: CCOc1ccc(-c2n[se]nc2-c2cc(OC)c(OC)c(OC)c2)cc1N
IC50 [1]: 0.14 µM
IC50 [2]: 10.1 µM

IC50 (KB): 1.52 µM
Compound: CNc1cc(-c2n[se]nc2-c2cc(OC)c(OC)c(OC)c2)ccc1OC
IC50 [1]: > 30 µM
IC50 [2]: 0.98 µM

Compound: COc1ccc(-c2n[se]nc2-c2ccc3c(c2)OCO3)cc1O
IC50 [1]: 3.68 µM
IC50 [2]: 0.73 µM
IC50 (KB): 2.38 µM

Compound: COc1cc(-c2n[se]nc2-c2ccc(Br)cc2)cc(OC)c1OC
IC50 [1]: 10.9 µM
IC50 [2]: 7.4 µM
IC50 (KB): 7.86 µM

IC50 (KB): 3.06 µM
Compound: COc1ccc(-c2n[se]nc2-c2cc(OC)c(OC)c(OC)c2)cc1Br
IC50 [1]: > 30 µM
IC50 [2]: 2.59 µM

IC50 (KB): 0.77 µM
Compound: COc1cc(-c2n[se]nc2-c2ccc3ccccc3c2)cc(OC)c1OC
IC50 [1]: 2.35 µM
IC50 [2]: 1.11 µM
